Measurements from ChEMBL document CHEMBL3992522, “Antileishmanial Activity of Pyrazolopyridine Derivatives and Their Potential as an Adjunct Therapy with Miltefosine” (J Med Chem, 2017).
Active and inactive are the calls of the source. No cut-off for these calls is given here.

Tests used:
Leishmania donovani [1] = experiment: Induction of mitochondrial membrane potential loss in Leishmania donovani MHOM/IN/80/DD8 promastigote forms at 50 uM after 24 hrs by JC-1 staining based flow cytometry (reference value: 5.02%); format: functional
Mus musculus [2] = experiment: Restoration of T cell proliferation in Balb/c mouse splenocytes infected with Leishmania donovani amastigote forms at 25 mg/kg, ip co-treated with 5 mg/kg, po miltefosine administered for 5 consecutive days measured on day 7 post last treatment followed by soluble Leishmania donovani promastigote antigen-stimulation for 72 hrs by MTT assay relative to control; format: functional
Method in brief: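 Splenocytes from treated infected BALB/c mice (day 4 or 7 post-treatment) isolated by Ficoll gradient, plated at 10^5/well in triplicate in phenol red-free RPMI 1640, stimulated with 5 μg/mL SLA for 72 h at 37 °C, 5% CO2. Proliferation read by MTT (0.5 mg/mL), formazan dissolved in DMSO, OD 540 nm.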

[3] = AUC (0 to infinity) in Swiss mouse at 50 mg/kg, po by LC-MS/MS analysis; format: ADME, organism-based; design: dose 50 mg/kg, route oral, time infinity; conditions: in vivo
Leishmania donovani [4] = experiment: Antileishmanial activity against Leishmania donovani MHOM/IN/80/DD8 promastigote forms harboring luciferase gene at 6.25 to 12.5 uM up to 4 days by Steady-Glo reagent based luminescence assay; format: functional
Method in brief: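 Log-phase luciferase promastigotes at 1.0×10^6 at 24 °C, pH 7.4, given two-fold dilutions from 200 to 6.25 µM. RLU in lysed cultures measured daily for up to 4 days to plot growth curves. Three independent experiments.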

Mus musculus [5] = experiment: Toxicity in Balb/c mouse infected with Leishmania donovani amastigote forms assessed as changes in body weight at 12.5 to 200 mg/kg, ip administered for 5 consecutive days; format: organism-based; conditions: in vivo
Method in brief: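 L. donovani-infected BALB/c mice (15-day infection, 5 per group) dosed for five consecutive days: test compound 12.5–200 mg/kg i.p. in 8% DMSO, miltefosine orally in TDW, alone or in combination. Body weight followed after treatment.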

Leishmania donovani [6] = experiment: Induction of apoptosis in Leishmania donovani MHOM/IN/80/DD8 promastigote forms assessed as late apoptotic cells at 50 uM after 48 hrs by Annexin V-FITC/propidium iodide staining based flow cytometry (reference value: 0.86%); format: functional
Leishmania donovani [7] = experiment: Induction of apoptosis in Leishmania donovani MHOM/IN/80/DD8 promastigote forms assessed as cell rounding at IC50 after 48 hrs by propidium iodide staining based fluorescent microscopic method; format: functional
[8] = Cytotoxicity against African green monkey Vero cells assessed as cell viability up to 200 uM after 72 hrs by MTT assay relative to control; format: cell-based; conditions: chlorocebus sabaeus, read-out: Activity
Mus musculus [9] = experiment: Increase in iNOS mRNA expression level in Balb/c mouse splenocytes infected with Leishmania donovani amastigote forms at 25 mg/kg, ip for 5 consecutive days measured on day 4 post last treatment by RT-PCR assay relative to control; format: functional
Method in brief: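 Infected BALB/c mice dosed for 5 consecutive days (test compound i.p. in 8% DMSO, miltefosine oral), n = 5 per group; splenocytes taken day 4 and day 7 post-treatment. Total RNA extracted and iNOS mRNA quantified by real-time PCR, normalized to mouse β-actin, expressed as fold change over uninfected controls.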

Mus musculus [10] = experiment: Toxicity in Balb/c mouse infected with Leishmania donovani amastigote forms assessed as changes in body weight at 12.5 to 200 mg/kg, ip co-treated with 5 to 25 mg/kg, po miltefosine for 5 consecutive days; format: organism-based; conditions: in vivo
[11] = Selectivity index, ratio of CC50 for mouse J774 cells to IC50 for Leishmania donovani MHOM/IN/80/DD8 amastigote forms infected in mouse J774 cells; format: toxicity, cell-based; conditions: read-out: Ratio CC50/IC50
Method in brief: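 CC50: Vero or J774 cells (1×10^5/well) exposed 72 h to seven two-fold dilutions, 500–7.81 μM; MTT 2 h at 37 °C, formazan in DMSO read at 540 nm. IC50: luciferase-expressing Dd8 amastigotes in J774 macrophages (1:8), 72 h, luminescence, four-parameter Hill fit. SI = CC50/IC50, IC50 mean of three experiments.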

Mus musculus [12] = experiment: (§1) Increase in iNOS-mediated NO generation in Balb/c mouse splenocytes infected with Leishmania donovani amastigote forms at 50 mg/kg, ip for 5 consecutive days measured on day 4 and 7 post last treatment followed by soluble Leishmania donovani promastigote antigen-stimulation for 72 hrs by Griess assay relative to control; format: functional
Method in brief: (§2)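 Splenocytes from treated infected BALB/c mice (5-day regimen, i.p. test compound, oral miltefosine; n = 5) isolated day 4 and day 7 post-treatment. Cultured in phenol red-free RPMI 1640 with 5 μg/mL SLA for 72 h at 37 °C, 5% CO2. Supernatant nitrite measured by Griess assay at 540 nm against a sodium nitrite standard curve.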

Leishmania donovani [13] = experiment: Antileishmanial activity against Leishmania donovani amastigote forms infected in Balb/c mouse assessed as reduction in spleen weight at 12.5 to 200 mg/kg, ip administered for 5 consecutive days co-treated with 5 to 25 mg/kg, po miltefosine; format: functional, organism-based
Mus musculus [14] = experiment: Decrease in TGFbeta level in Balb/c mouse splenocytes infected with Leishmania donovani amastigote forms at 25 mg/kg, ip co-treated with 5 mg/kg, po miltefosine administered for 5 consecutive days measured on day 4 post last treatment by sandwich ELISA relative to control; format: functional
Method in brief: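 Splenocytes (2×10^6) from treated infected BALB/c mice taken on day 4 or 7 post-treatment. Cultured in phenol-red-free RPMI 1640 with 5 μg/mL soluble L. donovani antigen for 72 h at 37 °C, 5% CO2. Supernatant cytokines measured by sandwich ELISA against a standard curve. Mean ± SD, n = 5 mice per group, three independent experiments.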

Mus musculus [15] = experiment: Increase in TNFalpha level in Balb/c mouse splenocytes infected with Leishmania donovani amastigote forms at 25 mg/kg, ip co-treated with 5 mg/kg, po miltefosine administered for 5 consecutive days measured on day 4 post last treatment by sandwich ELISA relative to control; format: functional
Method in brief: (§3)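 BALB/c mice infected with L. donovani (15 days); treatment for 5 consecutive days, test compound i.p. in 8% DMSO/water, miltefosine oral in TDW; sacrificed day 4 and day 7 post-treatment, n = 5 per group. Splenocytes (2×10^6) cultured 72 h in phenol red-free RPMI 1640 with 5 μg/mL SLA; supernatant cytokines by sandwich ELISA.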

[16] = Stability in pH 6.5 simulated intestinal fluid at 5 ug/ml after 120 mins by HPLC method
Method in brief: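 Incubated in simulated gastric fluid (pH 1.2) or simulated intestinal fluid (pH 6.5); percentage remaining intact determined after 120 min.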

Mus musculus [17] = experiment: as §1, with “25” for “50”; format: functional; method in brief: as §2
Leishmania donovani [18] = experiment: Antileishmanial activity against Leishmania donovani amastigote forms infected in Balb/c mouse assessed as inhibition of parasitic burden in liver at 50 mg/kg, ip administered for 5 consecutive days measured on day 7 post last treatment by Giemsa staining based assay relative to control; format: functional; conditions: 168 h
Leishmania donovani [19] = experiment: Antileishmanial activity against Leishmania donovani amastigote forms infected in Balb/c mouse assessed as reduction in liver weight at 12.5 to 200 mg/kg, ip administered for 5 consecutive days; format: functional, organism-based
Mus musculus [20] = experiment: Increase in TNFalpha level in Balb/c mouse splenocytes infected with Leishmania donovani amastigote forms at 25 mg/kg, ip co-treated with 5 mg/kg, po miltefosine administered for 5 consecutive days measured on day 7 post last treatment by sandwich ELISA relative to control; format: functional; method in brief: as §3

COc1ccc(C2C3=C(CCC3=O)Nc3c2c(-c2c[nH]c4ccccc24)nn3-c2ccc(Cl)c(Cl)c2)cc1OC (stereo not given)
Activity (Leishmania donovani [1]): 52.6%
fold change (FC) (Mus musculus [2]): 8.4
AUC(0-inf) [3]: 31.7 µM·h
Activity (Leishmania donovani [4]): Active
Activity (Mus musculus [5]): Non-Toxic
Activity (Leishmania donovani [6]): 54.2%
Activity (Leishmania donovani [7]): Active
viability at 72 h [8]: > 95%
fold change (FC) (Mus musculus [9]): 4.9
Activity (Mus musculus [10]): Non-Toxic
selectivity ratio [11]: 101
fold change (FC) (Mus musculus [12]): 4.7
Activity (Leishmania donovani [13]): Active
inhibition (INH) (Mus musculus [14]): 88%
fold change (FC) (Mus musculus [15]): 7.4
Stability [16]: 99%
fold change (FC) (Mus musculus [17]): 4.1
inhibition in vivo at 50 mg/kg (Leishmania donovani [18]): > 93%
Activity (Leishmania donovani [19]): Active
fold change (FC) (Mus musculus [20]): 7.3
